Test results from publication PMC7919060 (ACS chemical neuroscience, 2020).
Structures can show the parent of a compound that is named as a salt. Where two headings read alike, the source gives them in different places.

Key:
[1] = system: MDR1-MDCK cell monolayer; assay: Permeability and efflux in MDR1-MDCK cell monolayer; assay type: in vitro ADME
[2] = Mouse pharmacokinetics, single IP dose 10 mg/kg; assay type: in vivo, CD-1 mice
[3] = system: brain GlcCer; conditions: normal mice, 60 mg/kg; cited from earlier work
[4] = Stability to mouse liver microsomes; assay type: in vitro ADME; conditions: CD-1, mouse, pH 7.4
Summary of the method: (§1)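 Test compound at 1 μM with 0.5 mg/mL liver microsomes (CD-1 mouse or human), 1.7 mM β-NADPH, 0.1 M phosphate pH 7.4, 3.3 mM MgCl₂, 37 °C, final DMSO <0.1%. Aliquots at 0–60 min (seven points) were quenched in cold acetonitrile with internal standard. Parent remaining was measured by LC-MS/MS. Half-life was taken from ln(remaining) versus time.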

[5] = Stability to human liver microsomes; assay type: in vitro ADME; conditions: pH 7.4
Summary of the method: as §1

[6] = system: P-glycoprotein (MDR1); assay: Permeability and efflux in MDR1-MDCK cell monolayer; assay type: in vitro ADME; conditions: dog, MDCK-MDR1
[7] = assay type: in vivo, D409V/D409V mice of C57BL/6 background; conditions: both, C57BL/6 (Gba D409V/D409V), mouse, ip, 10 mg/kg
Summary of the method: (§2)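 Gba D409V/D409V mice (C57BL/6 background) received CBE 25 mg/kg IP daily for 14 days from postpartum day 15. Test compound (10 mg/kg qd IP, citrate-saline) or buffer alone was coadministered; 8–11 mixed-gender mice per group. Sacrifice was 2 h after final dose. Brain GlcCer and GlcSph were separated from galactosyl analogues and quantified by LC-MS/MS. Values were normalised to tissue weight (pmol/mg) relative to vehicle controls; Student's t test.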

[8] = system: brain GlcCer and GlcSph; assay type: in vivo, D409V/D409V mice of C57BL/6 background; conditions: CBE mice
Summary of the method: as §2

[9] = system: brain GlcCer; assay: In vivo reduction of brain glucosylceramide in normal mice; conditions: normal C57BL/6 mice, IP
Summary of the method: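 Female or male C57BL/6 mice, 6–8 weeks old, on regular chow, given test compound or vehicle IP daily for 3 days. Injection volume was 1% of body weight. Two dose-response runs were done: 30, 10, 1 mg/kg and 1.0–0.03 mg/kg. Whole brain was homogenised in sucrose buffer, then chloroform/methanol extracted and subjected to alkaline methanolysis. Extract was normalised to 2 μmol phospholipid phosphate. GlcCer was quantified by HPTLC against standards.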

[10] = mouse, IP, 10 mg/kg, single dose

SMILES	brain AUC [2, 10] [ng·h/g]	half-life at 1 μM [4] [min]	half-life at 1 μM [5] [min]	Papp A→B [6] [×10⁻⁶ cm/s]	Papp B→A [6] [×10⁻⁶ cm/s]	concentration at 2 h ([7]; brain) [ng/g]	concentration at 2 h ([7]; spleen) [ng/g]	reduction in brain GlcCer ([8]; IP 10 mg/kg qd for 14 days) [%]	reduction in brain GlcSph ([8]; IP 10 mg/kg qd for 14 days) [%]	further results
O=C(CC1Cc2ccccc2C1)N[C@H](CN1CCCC1)[C@H](O)c1ccc2c(c1)OCCO2 [Compound 2]	36	–	–	–	–	–	–	–	–	efflux ratio ([1]; MDR1-MDCK cell monolayer): 298; Papp A-B ([1]; MDR1-MDCK cell permeability): 0.14 ×10⁻⁶ cm/s; Papp B-A ([1]; MDR1-MDCK cell permeability): 40.8 ×10⁻⁶ cm/s; cumulative B/P ratio (brain AUC/plasma AUC) [2, 10]: 0.11; plasma AUC [2, 10]: 317 ng·h/mL; reduction in brain GlcCer [3]: 17%
CC(C)(NC(=O)O[C@@H]1CN2CCC1CC2)c1csc(-c2ccc(F)cc2)n1 [Compound 3, reference compound]	6188	> 60	> 60	0.58	49	493	4570	26	35	AUC ([2]; female, CD-1, mouse, plasma, ip, 10 mg/kg): 7160 ng·h/mL
O=C(CC1Cc2ccccc2C1)N[C@H](CN1CCCC1)[C@H](O)c1ccc(OC(F)(F)F)cc1 [Compound 17, 2-(2,3-Dihydro-1H-inden-2-yl)-N-((1R,2R)-1-hydroxy-3-(pyrrolidin-1-yl)-1-(4-(trifluoromethoxy)phenyl)propan-2-yl)acetamide]	1046	37	–	0.95	56.6	134	4880	19	39	increase in overall brain exposure vs 2 ([2]; mouse, IP, 10 mg/kg, brain AUC relative to 2): ~30 fold; total brain exposure (AUC) as percentage of that of Genz-682452 ([2]; mouse, single 10 mg/kg IP dose): about 20%; reduction in brain GlcCer ([9]; 1 mg/kg for 3 days): about 34%; reduction in brain GlcCer (printed as negative change) ([9]; 30 mg/kg for 3 days): −41%; effect on brain levels of galactosylceramide and galactosylsphingosine ([8]; selectivity vs galactosylceramide synthase, data not shown): lack of effect
CCCCCCCC(=O)N[C@H](CN1CCCC1)[C@H](O)c1ccc2c(c1)OCCO2 [eliglustat, eliglustat tartrate, reference compound]	–	–	12.5	–	–	–	–	–	–	activity on brain glycosphingolipids in CBE mouse assay ([8]; IP 10 mg/kg qd for 14 days): inactive
